System: MS2 coat protein
Test: apparent Kd, MS2 coat protein; higher = weaker binding; RNA-MaP array; FMN 200 µM where present
Procedure, shortened: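 On Illumina sequencing-chip clusters, designs were transcribed by stalled E. coli RNA polymerase and titrated with SNAP-549-labelled MS2 coat protein (0.7 or 1.5 nM, doubling to 3 µM), without and then with constant ligand, in 100 mM Tris-HCl pH 7.5, 80 mM KCl, 4 mM MgCl2, BSA, DTT, yeast tRNA and Tween-20. Apparent Kd is the median of filtered per-cluster curve fits to green signal normalised to red-channel RNA signal and control-cluster median Fmax.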

[1] = designed as: ON switch for flavin mononucleotide, no ligand
[2] = ligand present: flavin mononucleotide, designed as: ON switch for flavin mononucleotide
[3] = designed as: OFF switch for flavin mononucleotide, no ligand
[4] = ligand present: flavin mononucleotide, designed as: OFF switch for flavin mononucleotide

Row | Sequence | apparent Kd [1] | apparent Kd [2] | apparent Kd [3] | apparent Kd [4]
1 | GGAUCCAACACAGGAUAUGCUGGACUUUGUCCAGCAGAAGGGUGAAGAACAUGAGGAUCACCCAUGUGGAUCCAUAUAUUUUAU | 262 nM | 16.5 nM | – | –
2 | GGAUCCGCUUCCGCCACAUGAGGAUCACCCAUGUGUAUGAACAGAAGGGCGACCUCAAAGAGGGCGCAGGAUAUGUACUCGUAC | 78.3 nM | 48.6 nM | – | –
3 | GGAUCGCAAGAAGAUCCAAUACGAACAUGAGGAUCACCCAUGUAGGAUAUGCUAGAAGAAGAGUAGCAGAAGGACAUGUGCCUU | – | – | 9.79 nM | 42.7 nM
4 | GGAUCGUAUGUCAGGAUAUGCCACUGGAUACAGUGGUAGAAGGGACAUGAGGAUCACCCAUGUCCUACCGAUCC | – | – | 12.5 nM | 14.4 nM
5 | GGAUCUUGGGUCAGGAUAUGCUGGUAUUUUUGCCAGCAGAAGGGACAUGAGGAUCACCCAUGUUCUUGGUUUUG | – | – | 10.7 nM | 13.9 nM
6 | GGAUGACAAAGUCAUCCAAUACGAACAUGAGGAUCACCCAUGUAGGAUAUGCAACACAAAGUGUUGCAGAAGGACAUGUGUCUU | – | – | 30.4 nM | 136 nM
7 | GGAUGACAAAGUCAUCCAAUUCGAACAUGAGGAUCACCCAUGUAGGAUAUGCUACUCAAAGAGUAGCAGAAGGACAUGUGCUUU | – | – | 37.7 nM | 167 nM
8 | GGAUGACAAAGUCAUCCAAUUCGAACAUGAGGAUCACCCAUGUAGGAUAUGGUACUCAAAGAGUACCAGAAGGACAUGUGCUUU | – | – | 38.1 nM | 145 nM
9 | GGAUGACAAAGUCAUCCAUAACGAACAUGAGGAUCACCCAUGUAGGAUAUGCUACUCAAAGAGUAGCAGAAGGACAUGUGUCUU | – | – | 33.9 nM | 158 nM
10 | GGAUGACAAAGUCAUCCCUGACGAACAUGAGGAUCACCCAUGUAGGAUAUGCUACUCAAAGAGUAGCAGAAGGACAUGUGUCUU | – | – | 31.2 nM | 150 nM
11 | GGAUGACAAAGUCAUCCUAUUCGAACAUGAGGAUCACCCAUGUAGGAUAUGCAACUCAAAGAGUUGCAGAAGGACAUGUGCUUU | – | – | 34.7 nM | 166 nM
12 | GGAUGUGUGUAAGGAUAUGCAUCACUGAGAAAUUUAGUGAGGAAGAUCACAUGAGGAUCACCCAUGUAGAAGGUACACACGUGG | – | – | 10.8 nM | 52.7 nM
13 | GGAUUACAUGAGGAUCACCCAUGUGAGGAUAUCGAUGUCCUCAAUGGAGUGCGGGACUCGAGAAGGCACUUGGA | – | – | 338 nM | 168 nM
14 | GGAUUACAUGAGGAUCACCCAUGUGAGGAUAUCGAUGUCCUGUCUUUCGUGCGGGACUCGAGAAGGCACUUGGA | – | – | 45.2 nM | 141 nM
15 | GGCAUAAACGAGGAUAUCGUUACGGAAACGUAACGAGAAGGUGUAACAUGAGGAUCACCCAUGUUCCUCAAGCC | – | – | 30.5 nM | 33 nM
16 | GGCCCACAUGAGGAUCACCCAUGUGAGGAUAUGUUAGUUUCGGCGAAAGCCGAAAUUAACAGAAGGCACAGGCC | – | – | 11.7 nM | 13.6 nM
17 | GGCCUGUUAGGAUAUUAGUAGUAGUCAGAAUAGACUAUUACUGAGAAGGGACAUGAGGAUCACCCAUGUUGGCC | – | – | 17.5 nM | 19.9 nM
18 | GGCGCCCGGGCGGAGUCCCACACACAUGAGGAUCACCCAUGUAGAAGGCGCUGCCGCAAGGUCAGCGAGGAUAUACAUUAAGGA | – | – | 14.8 nM | 45.8 nM
19 | GGCGGAGACGUUAACAUGAGGAUCACCCAUGUCGAAGGAGAUGAGGAUAUCGUAUACGAUGUAUAUGAGAAGGCAUGGUCUGCC | 32.8 nM | 11.3 nM | – | –
20 | GGCGGCGCGGGCCACCGCAGAACCAGAAGGACAUGAGGAUCACCCAUGUAACAAAACAGGGCGGUGUAGGAUAUGGCAGACCCG | – | – | 14.5 nM | 29.7 nM
21 | GGCGGGAAUGAGAAGGGUCACAUGAGGAUCACCCAUGUGCUCUUCGCCGUGACAGGAUAUCAUCGCCGCCAGGUUAGAUUUUUG | – | – | 7.83 nM | 30.9 nM
22 | GGCUAGUCAGGAUAUACGAACAUGUCAAAAGACGUGAAGGGACAUGAGGAUCACCCAUGUAGAAGGGACUAGCA | – | – | 28 nM | 158 nM
23 | GGCUAGUCAGGAUAUACGAACAUGUCAAAAGACGUGAAGGGACAUGAGGAUCACCCAUGUAGAAGGGACUAGCG | – | – | 29.4 nM | 141 nM

From the EternaBench riboswitch data
